Experimental data published in ChEMBL document CHEMBL3779787, “Amorfrutin C Induces Apoptosis and Inhibits Proliferation in Colon Cancer Cells through Targeting Mitochondria” (J Nat Prod, 2016).
Calls of active or inactive are those of the source. No cut-off for these calls is given here.

What was measured:
[1] = test system: HT-29; experiment: Induction of apoptosis in human HT-29 cells assessed as increase in caspase 3/7 activity at 30 uM after 2 hrs by luminescent assay relative to control; assay type: functional
In short: (§1)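 HT-29 cells exposed to compound 2 h; effector/initiator caspase enzymatic activity measured by luminescent assays, normalized to control treatment; means ± SEM, n = 4.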

[2] = test system: HT-29; experiment: Induction of apoptosis in human HT-29 cells assessed as permanent opening of mitochondrial permeability transition pore at 30 uM after 30 mins calcein/CoCl2 staining-based fluorescence assay; assay type: functional, cell-based
In short: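 Trypsinized HT-29 (10^6 cells/mL) in HBSS/Ca with 10 nM calcein and 400 μM CoCl2. Pretreated 60 min at 37 °C with 2 μM cyclosporin A or vehicle, then test compound for 30 min at 37 °C. Washed; mitochondrial calcein fluorescence by flow cytometry; means ± SEM, n = 6.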

[3] = test system: MCF7; experiment: Antiproliferative activity against human MCF7 cells assessed as cellular DNA content after 96 hrs by CyQUANT NF fluorescence assay; assay type: functional, cell-based; settings: MCF7, 96 h
In short: (§2)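 Cells seeded at 750 (HT-29), 250 (PC-3) or 900 (T84, MCF7) cells/well, treated next day with concentration series for 72 h (HT-29, PC-3) or 96 h (T84, MCF7). Relative cell number from cellular DNA content by fluorescent DNA-binding dye. Variable-slope fit; efficiency = maximal inhibition (100% − Bottom) vs untreated; IC50 relative to the compound's own maximal efficiency.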

[4] = test system: T84; experiment: Antiproliferative activity against human T84 cells assessed as cellular DNA content after 96 hrs by CyQUANT NF fluorescence assay; assay type: functional, cell-based; settings: T84, 96 h; in short: as §2
[5] = Antiproliferative activity against human PC3 cells assessed as cellular DNA content after 72 hrs by CyQUANT NF fluorescence assay; assay type: functional, cell-based; settings: PC-3, 72 h; in short: as §2
[6] = test system: HT-29; experiment: Upregulation of p27/Kip1 expression in human HT-29 cells at 10 uM after 48 hrs by immunoblotting method; assay type: functional, cell-based
In short: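 HT-29 cells exposed 48 h to 10 μM compound. Whole-cell protein lysates probed for cell-cycle modulators by immunoblotting.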

[7] = test system: HT-29; experiment: Downregulation of cyclin E2 expression in human HT-29 cells at 10 uM after 48 hrs by immunoblotting method; assay type: functional, cell-based
In short: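 HT-29 exposed to 10 μM for 48 h; whole-cell lysates immunoblotted for the indicated proteins (total and cleaved PARP for the apoptosis line).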

[8] = test system: HT-29; experiment: Induction of apoptosis in human HT-29 cells assessed as increase in caspase 9 activity at 30 uM after 2 hrs by luminescent assay relative to control; assay type: functional; in short: as §1
[9] = test system: HT-29; experiment: Induction of apoptosis in human HT-29 cells assessed as increase in cleaved caspase 3 at 30 uM after 6 hrs by DAPI staining-based fluorescence microscopy; assay type: functional, cell-based
In short: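 HT-29 on coverslips treated 30 μM for 6 h, fixed in 4% formaldehyde, permeabilized with 0.3% Triton X-100, blocked in goat serum. Anti-cleaved caspase 3 (1:200) overnight at 4 °C, then Alexa Fluor 488 secondary (1:1000) 1 h. DAPI counterstain; imaged by fluorescence microscopy.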

[10] = test system: HT-29; experiment: Induction of apoptosis in human HT-29 cells at 30 uM after 24 hrs by annexin V-FLUOS/propidium iodide staining-based flow cytometry in presence of PPAR siRNA; assay type: functional, cell-based
In short: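 HT-29 transfected with PPARα/β/δ/γ siRNA pool (10 nM each) or 30 nM nonspecific siRNA, seeded 150 000 cells/well. After 48 h, 30 μM compound added for a further 24 h. Phosphatidylserine externalization by annexin V flow cytometry; means ± SEM, n = 6.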

[11] = test system: HT-29; experiment: Antiproliferative activity against human HT-29 cells assessed as cellular DNA content at 20 uM after 48 hrs by CyQUANT NF fluorescence assay in presence of N-acetylcysteine; assay type: functional, cell-based
In short: (§3)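 HT-29 given concentration series of test compound with or without antioxidant (NAC 1 mM, GSH 2.5 mM, D3T 25 μM, α-tocopherol 50 μM, ascorbic acid 500 μM) for 48 h. Relative cell number from DNA-binding fluorescent dye; means ± SD, n = 4.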

[12] = test system: HT-29; experiment: Antiproliferative activity against human HT-29 cells assessed as cellular DNA content at 20 uM after 48 hrs by CyQUANT NF fluorescence assay in presence of alpha-tocopherol; assay type: functional, cell-based; in short: as §3
[13] = test system: HT-29; experiment: Induction of apoptosis in human HT-29 cells at 30 uM after 24 hrs by annexin V-FLUOS/propidium iodide staining-based flow cytometry in presence of N-acetylcysteine; assay type: functional, cell-based
In short: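 HT-29 treated 24 h with 30 μM with or without antioxidant (NAC 1 mM, D3T 25 μM). Apoptosis by annexin V/propidium iodide flow cytometry; means ± SEM, n = 3.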

[14] = test system: HT-29; experiment: Induction of apoptosis in human HT-29 cells at 30 uM after 24 hrs by annexin V-FLUOS/propidium iodide staining-based flow cytometry in presence of glutathione; assay type: functional, cell-based
In short: (§4)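 HT-29 cells co-incubated 24 h with 30 μM compound and antioxidant: glutathione 2.5 mM, α-tocopherol 50 μM, or ascorbic acid 500 μM. Phosphatidylserine externalization measured by annexin V-FLUOS/propidium iodide staining and flow cytometry. Means ± SEM, n = 3.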

[15] = test system: HT-29; experiment: Induction of apoptosis in human HT-29 cells at 30 uM after 24 hrs by annexin V-FLUOS/propidium iodide staining-based flow cytometry in presence of ascorbic acid; assay type: functional, cell-based; in short: as §4
[16] = test system: HT-29; experiment: Increase in mitochondrial oxygen consumption in human HT-29 cells at 2 to 10 uM measured for 20 to 60 mins by time-resolved fluorescence assay; assay type: functional, cell-based
In short: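 HT-29 at 80 000 cells/well in phenol red-free DMEM/F-12 with oxygen-sensitive lifetime probe, compound added, wells sealed with mineral oil. Time-resolved fluorescence at 37 °C, 90 s intervals for 150 min. Lifetime slope over 20–60 min expressed relative to untreated cells; means ± SEM, n = 8.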

[17] = test system: HT-29; experiment: Increase in extracellular acidification rate in human HT-29 cells at 10 uM measured for 20 to 150 mins by time-resolved fluorescence assay; assay type: functional
In short: (§5)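 HT-29 seeded 80 000 cells/well, held overnight at 37 °C without CO2. Low-buffering medium (1 mM PBS pH 7.4, 20 mM glucose, salts) with pH-sensitive lifetime probe, unsealed wells. Time-resolved fluorescence at 37 °C for 200 min, lifetime converted to pH. Acidification rate (H+ change/min) taken over 20–150 min; means ± SEM, n = 8.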

[18] = test system: HT-29; experiment: Increase in extracellular acidification rate in human HT-29 cells at 2 uM measured for 20 to 150 mins by time-resolved fluorescence assay; assay type: functional; in short: as §5
[19] = test system: HT-29; experiment: Induction of apoptosis in human HT-29 cells assessed as increase in phosphatidylserine externalization at 10 uM after 48 hrs by flow cytometry in presence of alphaFas; assay type: functional, cell-based
In short: (§6)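 HT-29 exposed 48 h to 10 μM compound, αFAS (10 ng/mL), TRAIL (30 ng/mL) or combinations. Phosphatidylserine externalization by annexin V flow cytometry. Expected combination effects from Bliss independence; means ± SEM, n = 4.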

[20] = test system: HT-29; experiment: Induction of apoptosis in human HT-29 cells assessed as increase in phosphatidylserine externalization at 10 uM after 48 hrs by flow cytometry in presence of TNF-related apoptosis inducing ligand; assay type: functional, cell-based; in short: as §6

IC50 [3]: 14 µM
SMILES: COc1c(CC=C(C)C)c(O)c(C(=O)O)c(CCc2ccccc2)c1CC=C(C)C
fold change (FC) [1]: 2
Activity [2]: Active
IC50 [4]: 11 µM
IC50 [5]: 16 µM
Activity [6]: Active
Activity [7]: Active
fold change (FC) [8]: 3
Activity [9]: Active
Activity [10]: Active
Activity [11]: Active
Activity [12]: Active
Activity [13]: Active
Activity [14]: Active
Activity [15]: Active
Activity [16]: Active
Activity [17]: 2.9 ×10⁻⁹ /min
Activity [18]: 1.5 ×10⁻⁹ /min
Activity [19]: Active
Activity [20]: Active
